Activity, survival and GI50 data for 1 compound are collected here from ChEMBL document CHEMBL3734720, “Synthesis of thiophene-thiosemicarbazone derivatives and evaluation of their in vitro and in vivo antitumor activities” (Eur J Med Chem, 2015).

Series [1] has as its system 786-0. Kind of series: Cell cycle arrest in human 786-0 cells assessed as accumulation at Sub G1 phase at 25 uM after 24 hrs by propidium iodide based flow cytometric analysis (reference value: 3.0 +/- 0.7%). The series is classed as functional. In general terms: Flow cytometry measures light scatter and fluorescence of single cells or particles in a stream.
A short description of series [2]: Acute toxicity in Balb/C mouse assessed as survival rate at 600 mg/kg, po. The class given is organism-based. As to conditions: in vivo. A digest of the protocol: (§1)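 Fixed dose procedure following OECD guideline; Balb/C mice (20-35 g) fasted 16 h, groups of 5 given single oral doses stepwise at 600, 400 and 200 mgKg-1; survival and clinical signs of pain, suffering and impending death recorded per OECD guidance.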

Series [3] can be described thus: Antitumor activity against mouse EAT implanted in Balb/C mouse assessed as change in paw volume at 30 mg/kg, po administered on day 3 post tumor inoculation measured on day 9 by plethysmometer analysis (reference value: 95.5 +/- 5.2%). The series is classed as functional.
Series [4] is described as follows: Antitumor activity against mouse EAT implanted in Balb/C mouse assessed as change in paw volume at 300 mg/kg, po administered on day 3 post tumor inoculation measured on day 3 by plethysmometer analysis (reference value: 40.2 +/- 7.0%). The class given is functional.
Series [5] can be described thus: Antitumor activity against mouse EAT implanted in Balb/C mouse assessed as change in paw volume at 100 mg/kg, po administered on day 3 post tumor inoculation measured on day 6 by plethysmometer analysis (reference value: 86.1 +/- 5.7%). The class given is functional.
Series [6] is described as follows: Antiproliferative activity against human NCI-ADR-RES cells assessed as growth inhibition after 48 hrs by SRB assay. The class given is functional. A digest of the protocol: (§2)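 Cells exposed 48 h at 37 °C, 5% CO2 to 0.25, 2.5, 25 and 250 µg/mL in DMSO/RPMI (final DMSO 0.1%); doxorubicin standard at 0.025–25 µg/mL. Plates fixed with 50% TCA before (T0) and after treatment; protein content read by sulforhodamine B at 540 nm. GI50 (µM) from nonlinear regression of concentration–response curves; triplicate.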
Background: Sulforhodamine B stains cellular protein and so reports cell mass.

For series [7], the system named is 786-0. Kind of series: Induction of cell death in human 786-0 cells assessed as phosphatidylserine externalization at 50 uM after 18 hrs by annexin V/7-amino-actinomycin D double staining based flow cytometric analysis (reference value: 7.2 +/- 1.4%). The series is classed as functional.
The subject of a further series is U-251. Kind of series: Antiproliferative activity against human U251 cells assessed as growth inhibition after 48 hrs by SRB assay. The class given is functional. To be noted: U-251, 48 h. A digest of the protocol: as §2
A short description of series [8]: Acute toxicity in Balb/C mouse assessed as survival rate at 200 mg/kg, po. The series is classed as organism-based. To be noted: in vivo. A digest of the protocol: as §1
The nature of series [9]: Antitumor activity against mouse EAT implanted in Balb/C mouse assessed as change in paw volume at 30 mg/kg, po administered on day 3 post tumor inoculation measured on day 15 by plethysmometer analysis (reference value: 166.5 +/- 6.0%). The class given is functional.

Usually GI50 stands for the concentration that inhibits growth by half. Consider `S=C(N/N=C/c1cccs1)Nc1ccc(Br)cc1`, for which the Activity stood at 5.4% in the series on 786-0 [1]; 57.1% in series [3]; 39.4% in series [4]; 78.1% in series [5]; 15.5% with 786-0 [7]; 82% in series [9]. Further, the survival in series [2] and in [8] was 100% throughout. In addition, the GI50 in series [6] was determined as 1700 nM; in the series on U-251, 4200 nM.
